Data published in ChEMBL document CHEMBL1150393, “Evaluation of radiolabeled (hetero)aromatic analogues of N-(2-diethylaminoethyl)-4-iodobenzamide for imaging and targeted radionuclide therapy of melanoma” (J Med Chem, 2008).

Key:
[1] = test system: Spleen; assay: Biodistribution in spleen of C57BL/6 mouse bearing mouse B16-F0 cells at 0.74 to 0.92 MBq, iv after 3 hrs; format: ADME, organism-based; settings: in vivo
Summary of the method: (§1)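 [¹²⁵I]-labelled compound given iv by tail vein (0.1 µmol per mouse) to male C57BL6 mice bearing s.c. B16-F0 flank tumours (5 × 10⁵ cells in PBS). Two mice per time point were killed by CO₂, frozen in liquid nitrogen and cut into 40 µm cryosections, eight slices per mouse. Slice radioactivity was read on a multiwire proportional counter, converted to kBq/g and reported as %ID/g.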

[2] = test system: Blood; assay: Biodistribution in blood of C57BL/6 mouse bearing mouse B16-F0 cells at 0.74 to 0.92 MBq, iv after 6 hrs; format: ADME, organism-based; settings: in vivo
Summary of the method: (§2)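 Male C57BL6 mice with s.c. left-flank B16-F0 melanoma (5 × 10⁵ cells in PBS). Two mice per time point frozen in liquid nitrogen after CO₂ sacrifice. Eight 40 µm whole-body cryosections per mouse read by multiwire proportional counter. cpm/mm² converted to kBq/g and expressed as %ID/g.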

[3] = Ratio of drug level in tumor to liver of C57BL/6 mouse bearing mouse B16-F0 cells at 0.74 to 0.92 MBq, iv after 24 hrs; format: ADME, organism-based; settings: in vivo
Summary of the method: (§3)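 Tumour and organ radioactive concentrations came from whole-body cryosection counting (40 µm slices, eight per mouse, two mice per time) after tail-vein injection of the [¹²⁵I]-labelled compound (0.1 µmol) into male C57BL6 mice bearing s.c. B16-F0 melanoma. Each value is the ratio of the tumour concentration to the organ concentration.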

[4] = test system: Lung; assay: Biodistribution in lung of C57BL/6 mouse bearing mouse B16-F0 cells at 0.74 to 0.92 MBq, iv after 1 hr; format: ADME, organism-based; settings: in vivo; summary of the method: as §2
[5] = Drug excretion in mouse B16-F0 cells bearing C57BL/6 mouse urine at 0.74 to 0.92 MBq, iv after 72 hrs; format: ADME, organism-based; settings: in vivo
Summary of the method: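 Urine was collected from two B16-F0 tumour-bearing C57BL6 mice for up to 72 h after iv tail-vein injection of the [¹²⁵I]-labelled compound (0.1 µmol). Samples were counted to give cumulative urinary excretion as %ID.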

[6] = test system: Spleen; assay: Biodistribution in spleen of C57BL/6 mouse bearing mouse B16-F0 cells at 0.74 to 0.92 MBq, iv after 1 hr; format: ADME, organism-based; settings: in vivo; summary of the method: as §1
[7] = Ratio of drug level in tumor to liver of C57BL/6 mouse bearing mouse B16-F0 cells at 0.74 to 0.92 MBq, iv after 1 hr; format: ADME, organism-based; settings: in vivo; summary of the method: as §3
[8] = Ratio of drug level in tumor to lung of C57BL/6 mouse bearing mouse B16-F0 cells at 0.74 to 0.92 MBq, iv after 3 hrs; format: ADME, organism-based; settings: in vivo; summary of the method: as §3
[9] = test system: Kidney; assay: Biodistribution in kidney of C57BL/6 mouse bearing mouse B16-F0 cells at 0.74 to 0.92 MBq, iv after 6 hrs; format: ADME, organism-based; settings: in vivo; summary of the method: as §2
[10] = Biodistribution in intestinal content of C57BL/6 mouse bearing mouse B16-F0 cells at 0.74 to 0.92 MBq, iv after 1 hr; format: ADME, organism-based; settings: in vivo; summary of the method: as §2
[11] = test system: Muscle tissue; assay: Biodistribution in muscle of C57BL/6 mouse bearing mouse B16-F0 cells at 0.74 to 0.92 MBq, iv after 1 hr; format: ADME, organism-based; settings: in vivo; summary of the method: as §2
[12] = Biodistribution in uvea of C57BL/6 mouse bearing mouse B16-F0 cells at 0.74 to 0.92 MBq, iv after 24 hrs; format: ADME, organism-based, Uveal tract; settings: in vivo; summary of the method: as §1
[13] = test system: Kidney; assay: Biodistribution in kidney of C57BL/6 mouse bearing mouse B16-F0 cells at 0.74 to 0.92 MBq, iv after 3 hrs; format: ADME, organism-based; settings: in vivo; summary of the method: as §2
[14] = Biodistribution in Stomach content of C57BL/6 mouse bearing mouse B16-F0 cells at 0.74 to 0.92 MBq, iv after 3 hrs; format: ADME, organism-based; settings: in vivo; summary of the method: as §2
[15] = test system: Muscle tissue; assay: Biodistribution in muscle of C57BL/6 mouse bearing mouse B16-F0 cells at 0.74 to 0.92 MBq, iv after 3 hrs; format: ADME, organism-based; settings: in vivo; summary of the method: as §2
[16] = Biodistribution in tumor of C57BL/6 mouse bearing mouse B16-F0 cells at 0.74 to 0.92 MBq, iv after 6 hrs; format: ADME, organism-based, Neoplasm; settings: in vivo; summary of the method: as §1
[17] = Ratio of drug level in tumor to liver of C57BL/6 mouse bearing mouse B16-F0 cells at 0.74 to 0.92 MBq, iv after 3 hrs; format: ADME, organism-based; settings: in vivo; summary of the method: as §3
[18] = test system: Liver; assay: Biodistribution in liver of C57BL/6 mouse bearing mouse B16-F0 cells at 0.74 to 0.92 MBq, iv after 1 hr; format: ADME, organism-based; settings: in vivo; summary of the method: as §2
[19] = test system: Liver; assay: Biodistribution in liver of C57BL/6 mouse bearing mouse B16-F0 cells at 0.74 to 0.92 MBq, iv after 24 hrs; format: ADME, organism-based; settings: in vivo; summary of the method: as §2
[20] = test system: Thyroid gland; assay: Biodistribution in thyroid of C57BL/6 mouse bearing mouse B16-F0 cells at 0.74 to 0.92 MBq, iv after 24 hrs; format: ADME, organism-based; settings: in vivo; summary of the method: as §1
[21] = Biodistribution in Stomach content of C57BL/6 mouse bearing mouse B16-F0 cells at 0.74 to 0.92 MBq, iv after 1 hr; format: ADME, organism-based; settings: in vivo; summary of the method: as §2
[22] = Ratio of drug level in tumor to brain of C57BL/6 mouse bearing mouse B16-F0 cells at 0.74 to 0.92 MBq, iv after 1 hr; format: ADME, organism-based; settings: in vivo; summary of the method: as §3
[23] = Biodistribution in tumor of C57BL/6 mouse bearing mouse B16-F0 cells at 0.74 to 0.92 MBq, iv after 24 hrs; format: ADME, organism-based, Neoplasm; settings: in vivo; summary of the method: as §1
[24] = test system: Liver; assay: Biodistribution in liver of C57BL/6 mouse bearing mouse B16-F0 cells at 0.74 to 0.92 MBq, iv after 3 hrs; format: ADME, organism-based; settings: in vivo; summary of the method: as §2
[25] = Ratio of drug level in tumor to lung of C57BL/6 mouse bearing mouse B16-F0 cells at 0.74 to 0.92 MBq, iv after 1 hr; format: ADME, organism-based; settings: in vivo; summary of the method: as §3
[26] = Biodistribution in Stomach content of C57BL/6 mouse bearing mouse B16-F0 cells at 0.74 to 0.92 MBq, iv after 6 hrs; format: ADME, organism-based; settings: in vivo; summary of the method: as §2
[27] = Biodistribution in tumor of C57BL/6 mouse bearing mouse B16-F0 cells at 0.74 to 0.92 MBq, iv after 72 hrs; format: ADME, organism-based, Neoplasm; settings: in vivo; summary of the method: as §1
[28] = test system: Brain; assay: Biodistribution in brain of C57BL/6 mouse bearing mouse B16-F0 cells at 0.74 to 0.92 MBq, iv after 1 hr; format: ADME, organism-based; settings: in vivo; summary of the method: as §2
[29] = test system: Pancreas; assay: Biodistribution in pancreas of C57BL/6 mouse bearing mouse B16-F0 cells at 0.74 to 0.92 MBq, iv after 1 hr; format: ADME, organism-based; settings: in vivo; summary of the method: as §2
[30] = Biodistribution in tumor of C57BL/6 mouse bearing mouse B16-F0 cells at 0.74 to 0.92 MBq, iv after 3 hrs; format: ADME, organism-based, Neoplasm; settings: in vivo; summary of the method: as §1
[31] = Biodistribution in uvea of C57BL/6 mouse bearing mouse B16-F0 cells at 0.74 to 0.92 MBq, iv after 6 hrs; format: ADME, organism-based, Uveal tract; settings: in vivo; summary of the method: as §1
[32] = test system: Liver; assay: Biodistribution in liver of C57BL/6 mouse bearing mouse B16-F0 cells at 0.74 to 0.92 MBq, iv after 6 hrs; format: ADME, organism-based; settings: in vivo; summary of the method: as §2
[33] = Partition coefficient, log P in phosphate buffer solution at pH 7.4; format: physicochemical
Summary of the method: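 Shake-flask partition: 50 µM [¹²⁵I]-labelled compound in phosphate buffer pH 7.4 was mixed with 2 mL n-octanol. Each phase was γ-counted, P was taken as the octanol/buffer activity ratio, and log P was reported.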

[34] = test system: Brain; assay: Biodistribution in brain of C57BL/6 mouse bearing mouse B16-F0 cells at 0.74 to 0.92 MBq, iv after 3 hrs; format: ADME, organism-based; settings: in vivo; summary of the method: as §2

| Drug uptake [1] | Drug uptake [2] | Ratio [3] | Drug uptake [4] | Activity [5] | Drug uptake [6] | Ratio [7] | Ratio [8] | Drug uptake [9] | Drug uptake [10] | Drug uptake [11] | Drug uptake [12] | Drug uptake [13] | Drug uptake [14] | Drug uptake [15] | Drug uptake [16] | Ratio [17] | Drug uptake [18] | Drug uptake [19] | Drug uptake [21] | Structure (SMILES) | also measured |
| --- | --- | --- | --- | --- | --- | --- | --- | --- | --- | --- | --- | --- | --- | --- | --- | --- | --- | --- | --- | --- | --- |
| 0.28 % ID/g | 0.17 % ID/g | 39.14 | 2.06 % ID/g | 23.8% | 1.24 % ID/g | 0.91 | 4.6 | 0.2 % ID/g | 52.94 % ID/g | 0.92 % ID/g | 3.5 % ID/g | 0.8 % ID/g | 9.93 % ID/g | 0.13 % ID/g | 5.8 % ID/g | 2.2 | 5.16 % ID/g | 0.07 % ID/g | 12.74 % ID/g | CCN(CC)CCNC(=O)c1c[nH]c2ccc([125I])cc2c1=O.Cl.Cl | Drug uptake [20]: 5.09 % ID/g; Ratio [22]: 67; Drug uptake [23]: 2.7 % ID/g; Drug uptake [24]: 1.84 % ID/g; Ratio [25]: 2.28; Drug uptake [26]: 22.27 % ID/g; Drug uptake [27]: 2.4 % ID/g; Drug uptake [28]: 0.07 % ID/g; Drug uptake [29]: 5.74 % ID/g; Drug uptake [30]: 4.1 % ID/g; Drug uptake [31]: 5.18 % ID/g; Drug uptake [32]: 0.32 % ID/g; logD [33]: 1.3 |
| 2.79 % ID/g | 0.67 % ID/g | 5.07 | 14.41 % ID/g | 21.5% | 8.09 % ID/g | 0.7 | 2.95 | 2.5 % ID/g | 76.74 % ID/g | 1.5 % ID/g | 8.81 % ID/g | 4.19 % ID/g | 18.52 % ID/g | 0.49 % ID/g | 9.8 % ID/g | 1.96 | 11.86 % ID/g | 1.61 % ID/g | 35.41 % ID/g | CCN(CC)CCNC(=O)c1cc2cc([125I])ccc2[nH]1.Cl | Drug uptake [34]: 1.73 % ID/g; Ratio [22]: 1.69; Drug uptake [23]: 8.2 % ID/g; Drug uptake [24]: 5.21 % ID/g; Ratio [25]: 0.58; Drug uptake [26]: 21.84 % ID/g; Drug uptake [27]: 0.8 % ID/g; Drug uptake [28]: 4.84 % ID/g; Drug uptake [29]: 7.15 % ID/g; Drug uptake [30]: 10.2 % ID/g; Drug uptake [31]: 13.2 % ID/g; Drug uptake [32]: 3.63 % ID/g; logD [33]: 1.69 |
